Assay results as given in ChEMBL document CHEMBL4184143 (J Med Chem, 2017).

Experiments:
MV4-11 [1] = test: Growth inhibition of human MV4-11 cells after 4 days by WST-8 assay; type: functional, cell-based; details: MV4-11, 96 h
MOLM-13 = test: Growth inhibition of human MOLM13 cells after 4 days by WST-8 assay; type: functional, cell-based; details: MOLM-13, 96 h
Procedure, shortened: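 MOLM-13 leukemia cells were seeded at 10,000 cells/well and exposed to serially diluted compound for 4 days. Signal was normalized to DMSO controls, and IC50 was fitted by nonlinear regression.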

[2] = target: T1, Bromodomain-containing protein 4 (Homo sapiens, UniProt O60885); test: Inhibition of FAM-labeled ZBA248 binding to recombinant human N-terminal His6-tagged BRD4 bromodomain 1 (44 to 168 residues) expressed in Rosetta2 DE3 cells after 30 mins by Flourescence polarization assay; type: biochemical
[3] = target: T1, Bromodomain-containing protein 4; test: Inhibition of FAM-labeled ZBA248 binding to recombinant human N-terminal His6-tagged BRD4 bromodomain 2 (333 to 460 residues) expressed in Rosetta2 DE3 cells after 30 mins by Flourescence polarization assay; type: biochemical
[4] = Half life in CD1 mouse liver microsomes at 1 uM by LC/MS method; type: ADME, microsome
[5] = Half life in Sprague-Dawley rat liver microsomes at 1 uM by LC/MS method; type: ADME, microsome
[6] = Half life in human liver microsomes at 1 uM by LC/MS method; type: ADME, microsome
Mus musculus [7] = test: Toxicity in SCID mouse implanted with human MV-411 cells assessed as weight loss at 50 mg/kg, po qd measured 2 to 3 times weekly during treatment and weekly post dose; type: organism-based; details: in vivo
Procedure, shortened: (§1)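 At ~100 mm3, mice were randomized to treatment or vehicle control. Tumors were measured by electronic calipers. Animals were checked daily for signs of toxicity and weighed 2–3 times weekly on treatment, then at least weekly afterwards.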

Mus musculus [8] = test: Toxicity in SCID mouse implanted with human MV4-11 cells at 50 mg/kg, po qd measured 2 to 3 times weekly during treatment and once weekly post dose; type: organism-based; details: in vivo; procedure, shortened: as §1
MV4-11 [9] = test: Antitumor activity against human MV4-11 cells xenografted in SCID mouse assessed as tumor growth inhibition at 50 mg/kg, po qd measured 2 to 3 times weekly during treatment and once weekly post dose; type: functional; details: MV4-11, po, read-out: TGI; procedure, shortened: as §1
[10] = Drug level in SCID mouse at 25 mg/kg, po after 3 hrs by LC-MS/MS analysis; type: ADME, organism-based; details: in vivo, read-out: Drug uptake
Procedure, shortened: (§2)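 SCID mice received a single oral dose of 25 mg/kg in 20% (v/v) PCP/70% (v/v) PBS vehicle. Blood was collected and centrifuged to plasma, which was stored at −80 °C. Plasma drug concentration was measured by a validated LC–MS/MS method.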

[11] = Drug level in SCID mouse at 25 mg/kg, po after 6 hrs by LC-MS/MS analysis; type: ADME, organism-based; details: in vivo, read-out: Drug uptake; procedure, shortened: as §2
[12] = Drug level in SCID mouse at 25 mg/kg, po after 1 hr by LC-MS/MS analysis; type: ADME, organism-based; details: in vivo, read-out: Drug uptake; procedure, shortened: as §2
[13] = AUC (0 to t) in Sprague-Dawley rat at 25 mg/kg, po by LC/MS method; type: ADME, organism-based; details: in vivo
Procedure, shortened: (§3)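 Sprague Dawley rats were dosed iv at 5 mg/kg or orally at 25 mg/kg, with compound dissolved in 20% (v/v) PCP/70% (v/v) PBS vehicle. Blood was drawn by catheter at 0, 5, 15, 30 min and 1, 2, 4, 6, 8, 24 h and spun to plasma, which was stored at −80 °C. Plasma drug was quantified by a validated LC–MS/MS method, and parameters were derived noncompartmentally.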

[14] = Aqueous solubility of the compound in 5% DMSO/10% cremophor/85% saline; type: physicochemical; details: buffer
[15] = Cmax in Sprague-Dawley rat at 25 mg/kg, po by LC/MS method; type: ADME, organism-based; parameters: dose 25 mg/kg, route oral; details: in vivo; procedure, shortened: as §3
[16] = Half life in Sprague-Dawley rat at 25 mg/kg, po by LC/MS method; type: ADME, organism-based; details: in vivo; procedure, shortened: as §3

| IC50 (MV4-11 [1]) | IC50 (MOLM-13) | IC50 [2] | Ki [2] | IC50 [3] | Ki [3] | Structure (SMILES) | further results |
| --- | --- | --- | --- | --- | --- | --- | --- |
| > 10000 nM | > 10000 nM | > 1000 nM | > 1000 nM | > 1000 nM | > 1000 nM | COc1cc2c(cc1-c1c(C)noc1C)[nH]c1ncnc(-n3nnc4ccccc43)c12 |  |
| 15 nM | 262 nM | 29.4 nM | 9.9 nM | 9.4 nM | 2.8 nM | COc1cc2c(cc1-c1c(C)noc1C)[nH]c1ncnc(-n3cnc4ccccc43)c12 |  |
| 2 nM | 20 nM | 6.1 nM | 0.8 nM | 1.9 nM | < 0.5 nM | COc1cc2c(cc1-c1c(C)noc1C)[nH]c1nc(C)nc(-c3c(C)[nH]c4ccccc34)c12 | t1/2 [4]: > 1 h; t1/2 [5]: > 1 h; t1/2 [6]: 0.15 h |
| 253 nM | 612 nM | 165 nM | 51.9 nM | 108 nM | 30.6 nM | COc1cc2c(cc1-c1c(C)noc1C)[nH]c1ncnc(-c3cc[nH]c3)c12 |  |
| 182 nM | 709 nM | 102 nM | 41.2 nM | 164 nM | 68.7 nM | COc1cc2c(cc1-c1c(C)noc1C)[nH]c1ncnc(-c3c(C)noc3C)c12 |  |
| 17 nM | 69 nM | 19.7 nM | 5.7 nM | 5.2 nM | 1.6 nM | COc1cc2c(cc1-c1c(C)noc1C)[nH]c1nc(C)nc(-c3cc(C)nc4ccccc34)c12 | t1/2 [4]: > 1 h; t1/2 [5]: > 1 h; t1/2 [6]: > 1 h |
| 99 nM | 233 nM | 51.7 nM | 19.7 nM | 63.5 nM | 20.2 nM | COc1cc2c(cc1-c1c(C)noc1C)[nH]c1ncnc(-c3c(C)n[nH]c3C)c12 |  |
| 29 nM | 380 nM | 32.4 nM | 9.3 nM | 12.2 nM | 2.8 nM | COc1cc2c(cc1-c1c(C)noc1C)[nH]c1ncnc(-c3c(C)oc4ccccc34)c12 |  |
| > 10000 nM | > 10000 nM | 147 nM | 85.1 nM | 74.9 nM | 22.5 nM | COc1cc2c(cc1-c1c(C)noc1C)[nH]c1ncnc(-c3nn(C)c4ccccc34)c12 |  |
|  |  | 393 nM | 131 nM | 199 nM | 57 nM | COc1cc2c(cc1-c1c(C)noc1C)[nH]c1ncnc(-c3cn[nH]c3)c12 |  |
| > 1000 nM | 1140 nM | 316 nM | 78.6 nM | 167 nM | 52.3 nM | COc1cc2c(cc1-c1c(C)noc1C)[nH]c1nc(C)nc(-c3cccc4ccncc34)c12 |  |
| 13 nM | 127 nM | 10.8 nM | 4.2 nM | 25.9 nM | 9.1 nM | COc1cc2c(cc1-c1c(C)noc1C)[nH]c1ncnc(-c3c(C)[nH]c4cnccc34)c12 |  |
| 69 nM | 243 nM | 73.1 nM | 31.8 nM | 14.6 nM | 4.2 nM | COc1cc(-c2nc(C)nc3[nH]c4cc(-c5c(C)noc5C)c(OC)cc4c23)c2ccccc2n1 |  |
| 13 nM | 139 nM | 48.7 nM | 28 nM | 26.5 nM | 6.5 nM | COc1cc2c(cc1-c1c(C)noc1C)[nH]c1ncnc(-c3cnn4ccccc34)c12 |  |
| 334 nM |  | 412 nM | 129 nM | 193 nM | 58.2 nM | COc1cc2c(cc1-c1c(C)noc1C)[nH]c1nc(C)nc(-c3cccc4cccnc34)c12 |  |
| 423 nM | 716 nM | 397 nM | 136 nM | 128 nM | 42.6 nM | COc1cc2c(cc1-c1c(C)noc1C)[nH]c1nc(C)nc(-c3cnc4ccccc4c3)c12 |  |

| IC50 (MV4-11 [1]) | IC50 (MOLM-13) | IC50 [2] | Ki [2] | IC50 [3] | Ki [3] | Structure (SMILES) | further results |
| --- | --- | --- | --- | --- | --- | --- | --- |
| 77 nM | 971 nM | 393 nM | 122 nM | 92.7 nM | 26.9 nM | COc1cc2c(cc1-c1c(C)noc1C)[nH]c1nc(C)nc(-c3cc(C(F)(F)F)nc4ccccc34)c12 |  |
| 2860 nM | > 10000 nM | 155 nM | 44.3 nM | 180 nM | 56.4 nM | COc1cc2c(cc1-c1c(C)noc1C)[nH]c1ncnc(-c3ccoc3)c12 |  |
| 95 nM | 193 nM | 40.9 nM | 18.5 nM | 89.7 nM | 31.2 nM | COc1cc2c(cc1-c1c(C)noc1C)[nH]c1ncnc(-c3c(C)nn(C)c3C)c12 |  |
| 295 nM | 656 nM | 451 nM | 139 nM | 436 nM | 146 nM | COc1cc2c(cc1-c1c(C)noc1C)[nH]c1nc(C)nc(-c3cccc4cnccc34)c12 |  |
| 57 nM | 205 nM | 20.3 nM | 4.9 nM | 5.5 nM | 1.1 nM | COc1cc2c(cc1-c1c(C)noc1C)[nH]c1ncnc(-c3c[nH]c4ccccc34)c12 |  |
| 1060 nM | 9270 nM | 1460 nM | 456 nM | 1140 nM | 335 nM | COc1cc2c(cc1-c1c(C)noc1C)[nH]c1ncnc(-n3ccnc3)c12 |  |
| 28 nM | 76 nM | 30.9 nM | 10.1 nM | 15.5 nM | 3.1 nM | COc1cc2c(cc1-c1c(C)noc1C)[nH]c1nc(C)nc(-c3cccc4ncccc34)c12 |  |
| 47 nM | 124 nM | 35.6 nM | 9.5 nM | 12.7 nM | 3.8 nM | COc1cc2c(cc1-c1c(C)noc1C)[nH]c1nc(C)nc(-c3cncc4ccccc34)c12 |  |
|  |  |  |  |  |  | COc1cc2c(cc1-c1c(C)noc1C)ncc1[nH]c(=O)n([C@H](C)c3ccccn3)c12 | Activity (Mus musculus [7]): Non-Toxic; Activity (Mus musculus [8]): Non-Toxic; inhibition in vivo at 50 mg/kg (MV4-11 [9]): > 80% |
|  |  | 1130 nM | 387 nM | 1760 nM | 476 nM | COc1cc2c(cc1-c1c(C)noc1C)[nH]c1ncnc(Cl)c12 |  |
|  |  | 2060 nM | 655 nM | 1880 nM | 641 nM | COc1cc2c(cc1-c1c(C)noc1C)[nH]c1ncnc(-c3cnoc3)c12 |  |
| 6 nM | 36 nM | 24.1 nM | 7 nM | 11.7 nM | 2.7 nM | COc1cc2c(cc1-c1c(C)noc1C)[nH]c1ncnc(-c3c(C4CC4)n[nH]c3C)c12 | concentration at 3 h [10]: 872 ng/mL; concentration at 6 h [11]: 72 ng/mL; concentration at 1 h [12]: 2200 ng/mL |
| 6.6 nM | 65 nM | 5 nM | 0.7 nM | 1.1 nM | < 0.5 nM | COc1cc2c(cc1-c1c(C)noc1C)[nH]c1ncnc(-c3c(C)[nH]c4ccccc34)c12 | t1/2 [4]: 0.067 h; AUC(0-t) [13]: 13400 ng·h/mL; solubility [14]: Insoluble; t1/2 [5]: > 1 h; Cmax [15]: 1400 ng/mL; t1/2 [6]: 0.13 h; half-life [16]: 1.7 h |
| 190 nM | 489 nM | 11.6 nM | 7 nM | 22.7 nM | 7.1 nM | COc1cc2c(cc1-c1c(C)noc1C)[nH]c1ncnc(-c3c[nH]c4cnccc34)c12 |  |
|  |  | 39.2 nM | 12 nM | 26.4 nM | 10.4 nM | COc1cc2c(cc1-c1c(C)noc1C)[nH]c1ncnc(N[C@H](C)c3ccccn3)c12 |  |
